Results on 13 compounds are retold here after PubChem BioAssay.

Experiment [1] is described as follows: SK-BR-3 cell growth inhibitors, pilot screen, 24 h, human (AID 572;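 active = viability at or below 10% of carrier control in both of two separate runs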;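 also: compound exposure lasted between 18 and 24 h rather than exactly 24 h; 100% = carrier-treated control wells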). The settings on record: SK-BR-3 viability, CellTiter-Glo luminescence, at 10 µM, stronger effect = lower value. For orientation: ATP-based viability assays read luminescence as a measure of living cells.
Experiment [2] can be described thus: HUVEC growth inhibition – cell-based, human, primary screen (AID 575;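 active = viability at or below 30% in both replicate assays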;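 also: 100% = median of untreated cell wells with 0.1% DMSO on each plate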). The settings on record: HUVEC proliferation, CellTiter-Glo luminescence, 72 h; at 10 µM; stronger effect = lower value. The gist of the method:
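system = HUVEC primary cells | amount = 1250 cells/well | buffer or medium = supplemented EBM, 2% fetal bovine serum | dosing = single-point 10 µM, DMSO 0.1% final | times = 72 h compound incubation | detection = CTG luminescence | read-out = % viability relative to median vehicle-well signal on each plate | control set = vehicle and MePR control wells | format = collagen-coated 384-well format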

Experiment [3] can be described thus: growth inhibitors of H69AR lung tumor, primary screen, human, duplicate replicates (AID 580;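 active = viability at or under a set limit in both replicates, limit being median viability minus 3 SD, cut at about 48% in these data, passing the limit was not always enough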;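 also: 100% = mean luminescence of untreated wells and 0% = no signal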). The settings on record: H69AR lung tumor cells viability, ATP luminescence, 72 h; at 10 µM; stronger effect = lower value.
Experiment [4] can be described thus: reversal of MRP1-mediated doxorubicin resistance, pilot screen, H69AR cells, doxorubicin co-treatment (AID 601). The settings on record: CellTiter-Glo, 72 h, at 10 µM; for differential viability (reversal): stronger effect = higher value.
A short description of experiment [5]: 384-well plate pilot, post-Golgi transport modulator project, inhibition of yeast transport mutant growth (AID 636; in the data active = inhibition above about 31%). The settings on record: absorbance 615 nm, about 18 h, stronger effect = higher value.
Experiment [6] in a line: growth suppression of yeast trafficking mutant, preliminary HTS, modulators of trafficking downstream of Golgi apparatus project, 1536-format plate, OD 615 nm (AID 637; in the data active = inhibition above about 30%). The settings on record: yeast transport mutant growth, absorbance 615 nm, 18 h; stronger effect = higher value.
The mark [7] stands for this setting: H69AR cells + 2 uM doxorubicin, measured here: viability with 2 uM doxorubicin, stronger effect = lower value.
[8] abbreviates: H69AR cells, compound alone cytotoxicity.

Structures are written as SMILES. Activity calls are given as the source filed them.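 The calls were made as follows, unless noted: active = viability loss from added drug above about 55%, and viability with drug at most 40%, in both replicates (limit read from the data, passing the limit was not always enough); inconclusive = both conditions met in only one replicate; inactive = neither replicate meets both conditions.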

On to `COc1ccccc1NC(=O)NC(N)=O`, for which the viability – broadly, a read-out of living cells in per cent, often relative to untreated cells – in experiment [1] was 102% (inactive); in experiment [2] it was 87.7% (inactive); in experiment [3], 96.4% (inactive); in experiment [4] (setting [7]) it was 94.5%; in experiment [4] (setting [8]), 96.4%. Moreover, in experiment [4] (H69AR cells + 2 uM doxorubicin), the differential viability (reversal) was 1.88% (inactive). Besides, the values for the inhibition in experiment [5] and in experiment [6] were -5.89% (inactive) and 7.64% (inactive), respectively.
For `Cc1[nH]nc2c1C(c1ccc(F)cc1)C1=C(CC(C)(C)CC1=O)N2` (centres undefined), the viability was 126% (inactive) in experiment [1]; 102% (inactive) in experiment [2]; 87.4% (inactive) in experiment [3]; 87.8% in experiment [4] (setting [7]); 87.4% in experiment [4] (setting [8]). In experiment [4] (H69AR cells + 2 uM doxorubicin), the differential viability (reversal) was -0.39% (inactive). In addition, the inhibition (commonly the relative decrease from the control value, in per cent) in experiment [5] is -5.14% (inactive); in experiment [6] it was 3.97% (inactive).
As to `CCOC(=O)CSc1nc2sc(C)c(C)c2c(=O)[nH]1`, the viability in experiment [1] was 98% (inactive); in experiment [2], 101% (inactive); in experiment [3] it was 92.2% (inactive); in experiment [4] (setting [7]) it was 108%; in experiment [4] (setting [8]), 92.2%. Also, in experiment [4] (H69AR cells + 2 uM doxorubicin), the differential viability (reversal) is -15.3% (inactive). For the same compound, the figures for the inhibition in experiment [5] and in experiment [6] were -4.79% (inactive) and 13.3% (inactive), respectively.
Take `COc1ccc(C2/C(=C(/O)c3ccc(OC(C)C)cc3)C(=O)C(=O)N2CCCN2CCOCC2)cc1` (centres undefined): the viability in experiment [1] is 112% (inactive); in experiment [2], 97.7% (inactive); in experiment [3] it was 92.4% (inactive); in experiment [4] (setting [7]), 105%; in experiment [4] (setting [8]), 92.4%. For the same compound, the differential viability (reversal) in experiment [4] (H69AR cells + 2 uM doxorubicin) is -12.4% (inactive). The inhibition is -5.21% (inactive) in experiment [5] and -1.09% (inactive) in experiment [6].
Consider `Cc1c(NC(=O)c2nn(C)c(=O)c3ccccc23)c(=O)n(-c2ccccc2)n1C`, for which the viability is 94% (inactive) in experiment [1]; 108% (inactive) in experiment [2]; 97.9% (inactive) in experiment [3]; 89.1% in experiment [4] (setting [7]); 97.9% in experiment [4] (setting [8]). Besides, the differential viability (reversal) in experiment [4] (H69AR cells + 2 uM doxorubicin) was 8.84% (inactive). Moreover, the inhibition in experiment [5] was -1.92% (inactive); in experiment [6], -8.06% (inactive).
In the case of `CN(CC(=O)Nc1ccc(F)c(Cl)c1)S(=O)(=O)c1cccc2nsnc12`, the viability in experiment [1] is 99% (inactive); in experiment [2], 74.3% (inactive); in experiment [3], 90.1% (inactive); in experiment [4] (setting [7]), 81.8%; in experiment [4] (setting [8]), 90.1%. Moreover, the differential viability (reversal) in experiment [4] (H69AR cells + 2 uM doxorubicin) is 8.32% (inactive). The results for the inhibition in experiment [5] and in experiment [6] were -2.3% (inactive) and -1.09% (inactive), respectively.
Turning to `O=C(Nc1ccc2c(c1)OCO2)N1CCN(c2ncccn2)CC1`, the viability is 126% (inactive) in experiment [1]; 106% (inactive) in experiment [2]; 85.5% (inactive) in experiment [3]; 108% in experiment [4] (setting [7]); 85.5% in experiment [4] (setting [8]). Moreover, the differential viability (reversal) in experiment [4] (H69AR cells + 2 uM doxorubicin) was -22.1% (inactive). Also, the inhibition in experiment [5] is -8.49% (inactive); in experiment [6], -1.64% (inactive).
Consider `Cc1ccc2c(c1)CCCN2C(=O)c1ccc2c(c1)OCO2`, for which the viability is 48% (inactive) in experiment [1]; 108% (inactive) in experiment [2]; 101% (inactive) in experiment [3]; 110% in experiment [4] (setting [7]); 101% in experiment [4] (setting [8]). For the same compound, the differential viability (reversal) in experiment [4] (H69AR cells + 2 uM doxorubicin) is -8.85% (inactive). The inhibition was -8.63% (inactive) in experiment [5] and -6.18% (inactive) in experiment [6].
For the compound `COCCn1nnnc1C(c1ccccc1OC)N1CCc2ccccc2C1` (centres undefined), the viability is 119% (inactive) in experiment [1]; 103% (inactive) in experiment [2]; 82.1% (inactive) in experiment [3]; 88.8% in experiment [4] (setting [7]); 82.1% in experiment [4] (setting [8]). The differential viability (reversal) in experiment [4] (H69AR cells + 2 uM doxorubicin) is -6.74% (inactive). The inhibition is -8.24% (inactive) in experiment [5] and -6.36% (inactive) in experiment [6].
For the compound `O=C(CCn1c(=O)c2ccccc2n(CC(=O)NCCC2=CCCCC2)c1=O)NCc1ccco1`, the viability in experiment [1] is 99% (inactive); in experiment [2], 90.9% (inactive); in experiment [3], 92.2% (inactive); in experiment [4] (setting [7]), 87%; in experiment [4] (setting [8]), 92.2%. In addition, in experiment [4] (H69AR cells + 2 uM doxorubicin), the differential viability (reversal) was 5.12% (inactive). The figures for the inhibition in experiment [5] and in experiment [6] were -5.06% (inactive) and -2.79% (inactive), respectively.
Turning to `COc1c2occc2c(OC)c2c(=O)cc(C)oc12`, the viability in experiment [1] was 87% (inactive); in experiment [2] it was 67.9% (inactive); in experiment [3] it was 91.2% (inactive); in experiment [4] (setting [7]), 92.8%; in experiment [4] (setting [8]), 91.2%. Further, in experiment [4] (H69AR cells + 2 uM doxorubicin), the differential viability (reversal) was -1.66% (inactive). Besides, the results for the inhibition in experiment [5] and in experiment [6] were 0.13% (inactive) and -5.17% (inactive), respectively.
As to `CCC(c1c(C)n(C)n(-c2ccccc2)c1=O)c1c(C)n(C)n(-c2ccccc2)c1=O`, the viability was 78% (inactive) in experiment [1]; 103% (inactive) in experiment [2]; 100% (inactive) in experiment [3]; 91.5% in experiment [4] (setting [7]); 100% in experiment [4] (setting [8]). The differential viability (reversal) in experiment [4] (H69AR cells + 2 uM doxorubicin) was 8.48% (inactive). Also, the inhibition in experiment [5] is -5.21% (inactive); in experiment [6], 4.73% (inactive).
As for `O=C1c2ccccc2NC(c2cccc(F)c2)N1Cc1ccco1` (centres undefined), the viability was 53% (inactive) in experiment [1]; 103% (inactive) in experiment [2]; 92% (inactive) in experiment [3]; 87.3% in experiment [4] (setting [7]); 92% in experiment [4] (setting [8]). In experiment [4] (H69AR cells + 2 uM doxorubicin), the differential viability (reversal) was 4.72% (inactive). The inhibition is -6.85% (inactive) in experiment [5] and -1.64% (inactive) in experiment [6].
